We go through seven compounds from ChEMBL document CHEMBL3994599, “Pallidopenillines: Polyketides from the Alga-Derived Fungus Penicillium thomii Maire KMM 4675” (J Nat Prod, 2016).

Molecules are shown by their SMILES. pIC50: −log10 of the molar value. Calls of active or inactive are those of the source. The calls are words filed in the database; no cut-off is given here.

For test [1], the system named is MEL28. As to the kind of experiment: Cytotoxicity against human MEL28 cells assessed as reduction in cell viability up to 100 uM after 24 to 72 hrs by MTT assay. Format: functional, cell-based. (Tetrazolium dyes change colour on reduction, which living cells bring about.)
For test [2], the system named is HCT-116. The test can be described thus: Cytotoxicity against human HCT116 cells assessed as reduction in cell viability up to 100 uM after 24 to 72 hrs by MTT assay. In kind it is functional, cell-based.
Test [3] deals with CWR22R. The test can be described thus: Cytotoxicity against human 22Rv1 cells assessed as inhibition of colony formation at 2 uM relative to control. Format: functional. The procedure, abridged:
(§1)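 Soft agar method: 22Rv1 human prostate cancer cells were grown in soft agar with compound. Colony formation and growth were compared with untreated control.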

The test system of test [4] is CWR22R. As to the kind of experiment: Cytotoxicity against human 22Rv1 cells assessed as reduction in cell viability up to 72 hrs by MTT assay. Format: functional, cell-based. As to conditions: 22Rv1, 72 h.
For test [5], the system named is RAW264.7. The test can be described thus: Inhibition of ROS generation in mouse RAW264.7 cells at 10 uM after 24 hrs by H2DCF-DA staining based fluorescence assay relative to control. Format: functional. As to conditions: RAW264.7, 24 h. The procedure, abridged:
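RAW 264.7 murine macrophages were stimulated with lipopolysaccharide (LPS), and compounds were tested at 10 μM. ROS levels were expressed as percent change relative to control cells treated with LPS alone. Significance was reported as p values.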

Test [6] has as its system CWR22R. As to the kind of experiment: Cytotoxicity against human 22Rv1 cells assessed as inhibition of colony formation at 1 uM relative to control. Format: functional. The procedure, abridged: as §1

For orientation: inhibition means how much of the control response was suppressed. For orientation: pIC50 means the IC50 on a negative log10 scale, so that one unit is a factor of ten.

For the compound `CC(=O)OC[C@H]1CC[C@@H]2[C@@H](C(=O)CCO)[C@](C)(O)C=C[C@H]2C1`, the outcome in test [1] and in test [2] was inactive.

On to `C[C@H]1CC[C@H]2[C@@H](C=C[C@@](C)(O)[C@@H]2C(=O)CCO)[C@@H]1O`, for which the outcome in test [1] and in test [2] was inactive.

Turning to `CC(=O)OCCC(=O)[C@@H]1[C@H]2CC[C@H](C)[C@@H](O)[C@@H]2C=C[C@@]1(C)O`, the inhibition at 2 µM in test [3] came out at 40%. Moreover, the result in test [1] and in test [2] was inactive.

With `CC(=O)OCCC(=O)[C@H]1C(C)=C[C@@H](O)[C@H]2[C@H](O)[C@@H](C)CC[C@H]12`, the pIC50 in test [4] was 5.01. This compound also gave an inhibition at 10 µM in test [5] of 36%. Besides, in test [6], the inhibition at 1 µM turned out to be 40%.

Regarding `CC(=O)OCCC(=O)[C@@H]1[C@H]2CC[C@H](COC(C)=O)C[C@@H]2C=C[C@@]1(C)O`, the result in test [1] and in test [2] was inactive.

The compound `CC(=O)OCCC(=O)[C@@H]1[C@H]2CC[C@H](C)[C@@H](O)[C@@H]2[C@H](Cl)[C@@H](O)[C@@]1(C)O` gave an inhibition at 10 µM in test [5] of 37%.

Turning to `CC(=O)OCCC(=O)[C@@H]1[C@H]2CC[C@H](CO)C[C@@H]2C=C[C@@]1(C)O`, testing at 10 µM in test [5] gave an inhibition of 27%. The result in test [1] and in test [2] was inactive.
